Data from ChEMBL document CHEMBL1681781, “Structure based design and syntheses of amino-1H-pyrazole amide derivatives as selective Raf kinase inhibitors in melanoma cells” (Bioorg Med Chem, 2011).
pIC50: −log10 of the molar value.

Experiments:
[1] = target: RAF proto-oncogene serine/threonine-protein kinase (Homo sapiens, UniProt P04049); assay: inhibition of RAF1 assessed as [33P]gamma-ATP incorporation into substrate at 10 uM after 40 mins by scintillation counting
[2] = target: T1, Serine/threonine-protein kinase PLK1 (Homo sapiens, UniProt P53350); assay: inhibition of PLK1
[3] = target: T2, Mitogen-activated protein kinase 8 (Homo sapiens, UniProt P45983); assay: inhibition of JNK1a1 at 10 uM
[4] = target: T3, Hepatocyte growth factor receptor (Homo sapiens, UniProt P08581); details: 10 uM
[5] = target: T4, Mitogen-activated protein kinase 10 (Homo sapiens, UniProt P53779); assay: inhibition of JNK3
[6] = system: RAC-alpha serine/threonine-protein kinase (Homo sapiens), P31749 [S473D]; assay: Inhibition of AKT1 PH S473D mutant at 10 uM
[7] = target: T5, BDNF/NT-3 growth factors receptor (Homo sapiens, UniProt Q16620); assay: inhibition of TRKB
[8] = target: Receptor-type tyrosine-protein kinase FLT3 (Homo sapiens) (UniProt P36888); details: 10 uM
[9] = target: Tyrosine-protein kinase JAK3 (Homo sapiens) (UniProt P52333); assay: inhibition of JAK3 at 10 uM
[10] = target: T6, Proto-oncogene tyrosine-protein kinase ROS (Homo sapiens, UniProt P08922); assay: inhibition of ROS at 10 uM
[11] = target: T7, Macrophage-stimulating protein receptor (Homo sapiens, UniProt Q04912); assay: inhibition of RON
[12] = system: Serine/threonine-protein kinase B-raf (Homo sapiens), P15056 [V600E]; assay: Inhibition of b-Raf V599E mutant at 10 uM
[13] = target: T8, Fibroblast growth factor receptor 3 (Homo sapiens, UniProt P22607); assay: inhibition of FGFR3
[14] = target: T9, Mitogen-activated protein kinase 1 (Homo sapiens, UniProt P28482); assay: Inhibition of ERK2
[15] = target: T10, Tyrosine-protein kinase SYK (Homo sapiens, UniProt P43405); assay: inhibition of SYK
[16] = target: T10, Tyrosine-protein kinase SYK; assay: inhibition of SYK at 10 uM
[17] = target: Cyclin-dependent kinase 2/cyclin E (Homo sapiens, UniProt P24941); assay: Inhibition of CDK2/cyclin E; format: protein-complex assay
Aurora kinase A = Aurora kinase A (Homo sapiens, UniProt O14965); assay: Inhibition of Aurora A kinase
[18] = target: Cyclin-dependent kinase 2/cyclin E (Homo sapiens) (UniProt P24864+P24941+O96020); assay: Inhibition of CDK2/cyclin E at 10 uM; format: protein-complex assay
[19] = target: Aurora kinase A (Homo sapiens) (UniProt O14965); assay: Inhibition of Aurora A kinase at 10 uM
[20] = target: Cyclin-dependent kinase 1/cyclin B (Homo sapiens) (UniProt P06493+P14635+Q8WWL7+O95067); assay: Inhibition of CDK1/cyclin B at 10 uM; format: protein-complex assay
[21] = inhibition of PKA
[22] = target: T11, Ribosomal protein S6 kinase beta-1 (Homo sapiens, UniProt P23443); assay: inhibition of p70S6K
[23] = target: T3, Hepatocyte growth factor receptor; assay: Inhibition of c-MET
[24] = target: T7, Macrophage-stimulating protein receptor; assay: inhibition of RON at 10 uM
[25] = target: T12, Proto-oncogene tyrosine-protein kinase Src (Homo sapiens, UniProt P12931); details: 10 uM
[26] = target: T2, Mitogen-activated protein kinase 8; assay: inhibition of JNK1a1; details: concentration not given here
[27] = target: T13, Dual specificity mitogen-activated protein kinase kinase 1 (Homo sapiens, UniProt Q02750); assay: inhibition of MEK1 at 10 uM
[28] = target: Receptor-type tyrosine-protein kinase FLT3 (Homo sapiens, UniProt P36888); assay: inhibition of FLT3
[29] = target: T12, Proto-oncogene tyrosine-protein kinase Src; assay: Inhibition of c-Src
[30] = target: Serine/threonine-protein kinase mTOR (Homo sapiens, UniProt P42345); assay: inhibition of mTOR at 10 uM
[31] = target: T14, Vascular endothelial growth factor receptor 2 (Homo sapiens, UniProt P35968); assay: inhibition of KDR
HS27 = assay: Antiproliferative activity against human HS27 cells assessed as growth inhibition after 24 hrs by MTT assay; format: functional; details: HS27, 24 h
[32] = target: T14, Vascular endothelial growth factor receptor 2; assay: inhibition of KDR at 10 uM
[33] = target: Insulin-like growth factor 1 receptor (Homo sapiens) (UniProt P08069); assay: inhibition of IGF-1R at 10 uM
[34] = target: T1, Serine/threonine-protein kinase PLK1; assay: inhibition of PLK1 at 10 uM
[35] = target: ALK tyrosine kinase receptor (Homo sapiens) (UniProt Q9UM73); details: 10 uM
[36] = target: T15, Glycogen synthase kinase-3 beta (Homo sapiens, UniProt P49841); assay: inhibition of GSK3-beta
[37] = target: Cyclin-dependent kinase 1/cyclin B (Homo sapiens, UniProt P06493); assay: Inhibition of CDK1/cyclin B; format: protein-complex assay
[38] = target: T9, Mitogen-activated protein kinase 1; assay: Inhibition of ERK2 at 10 uM
[39] = Antiproliferative activity against human A375P cells assessed as growth inhibition after 24 hrs by MTT assay; format: functional
How it was run: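 A375P cells kept in DMEM with 10% FBS and 1% penicillin/streptomycin at 37 °C under 5% CO2. Cells lifted with 0.05% trypsin–0.02% EDTA, seeded at 5 × 10^3 cells/well and left 24 h before dosing. Test compounds given as a 3-fold serial dilution over 12 points. Viability read by MTT reduction, absorbance at 590 nm.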

[40] = target: T11, Ribosomal protein S6 kinase beta-1; assay: inhibition of p70S6K at 10 uM
[41] = target: Focal adhesion kinase 1 (Homo sapiens) (UniProt Q05397); assay: Inhibition of FAK at 10 uM
[42] = target: T6, Proto-oncogene tyrosine-protein kinase ROS; assay: inhibition of ROS
[43] = target: T13, Dual specificity mitogen-activated protein kinase kinase 1; assay: inhibition of MEK1
[44] = inhibition of PKA at 10 uM
[45] = target: T8, Fibroblast growth factor receptor 3; details: 10 uM
[46] = target: T5, BDNF/NT-3 growth factors receptor; assay: inhibition of TRKB at 10 uM
[47] = target: T4, Mitogen-activated protein kinase 10; details: 10 uM
[48] = target: T15, Glycogen synthase kinase-3 beta; assay: inhibition of GSK3-beta at 10 uM

T6 sequence (P08922 whole entry): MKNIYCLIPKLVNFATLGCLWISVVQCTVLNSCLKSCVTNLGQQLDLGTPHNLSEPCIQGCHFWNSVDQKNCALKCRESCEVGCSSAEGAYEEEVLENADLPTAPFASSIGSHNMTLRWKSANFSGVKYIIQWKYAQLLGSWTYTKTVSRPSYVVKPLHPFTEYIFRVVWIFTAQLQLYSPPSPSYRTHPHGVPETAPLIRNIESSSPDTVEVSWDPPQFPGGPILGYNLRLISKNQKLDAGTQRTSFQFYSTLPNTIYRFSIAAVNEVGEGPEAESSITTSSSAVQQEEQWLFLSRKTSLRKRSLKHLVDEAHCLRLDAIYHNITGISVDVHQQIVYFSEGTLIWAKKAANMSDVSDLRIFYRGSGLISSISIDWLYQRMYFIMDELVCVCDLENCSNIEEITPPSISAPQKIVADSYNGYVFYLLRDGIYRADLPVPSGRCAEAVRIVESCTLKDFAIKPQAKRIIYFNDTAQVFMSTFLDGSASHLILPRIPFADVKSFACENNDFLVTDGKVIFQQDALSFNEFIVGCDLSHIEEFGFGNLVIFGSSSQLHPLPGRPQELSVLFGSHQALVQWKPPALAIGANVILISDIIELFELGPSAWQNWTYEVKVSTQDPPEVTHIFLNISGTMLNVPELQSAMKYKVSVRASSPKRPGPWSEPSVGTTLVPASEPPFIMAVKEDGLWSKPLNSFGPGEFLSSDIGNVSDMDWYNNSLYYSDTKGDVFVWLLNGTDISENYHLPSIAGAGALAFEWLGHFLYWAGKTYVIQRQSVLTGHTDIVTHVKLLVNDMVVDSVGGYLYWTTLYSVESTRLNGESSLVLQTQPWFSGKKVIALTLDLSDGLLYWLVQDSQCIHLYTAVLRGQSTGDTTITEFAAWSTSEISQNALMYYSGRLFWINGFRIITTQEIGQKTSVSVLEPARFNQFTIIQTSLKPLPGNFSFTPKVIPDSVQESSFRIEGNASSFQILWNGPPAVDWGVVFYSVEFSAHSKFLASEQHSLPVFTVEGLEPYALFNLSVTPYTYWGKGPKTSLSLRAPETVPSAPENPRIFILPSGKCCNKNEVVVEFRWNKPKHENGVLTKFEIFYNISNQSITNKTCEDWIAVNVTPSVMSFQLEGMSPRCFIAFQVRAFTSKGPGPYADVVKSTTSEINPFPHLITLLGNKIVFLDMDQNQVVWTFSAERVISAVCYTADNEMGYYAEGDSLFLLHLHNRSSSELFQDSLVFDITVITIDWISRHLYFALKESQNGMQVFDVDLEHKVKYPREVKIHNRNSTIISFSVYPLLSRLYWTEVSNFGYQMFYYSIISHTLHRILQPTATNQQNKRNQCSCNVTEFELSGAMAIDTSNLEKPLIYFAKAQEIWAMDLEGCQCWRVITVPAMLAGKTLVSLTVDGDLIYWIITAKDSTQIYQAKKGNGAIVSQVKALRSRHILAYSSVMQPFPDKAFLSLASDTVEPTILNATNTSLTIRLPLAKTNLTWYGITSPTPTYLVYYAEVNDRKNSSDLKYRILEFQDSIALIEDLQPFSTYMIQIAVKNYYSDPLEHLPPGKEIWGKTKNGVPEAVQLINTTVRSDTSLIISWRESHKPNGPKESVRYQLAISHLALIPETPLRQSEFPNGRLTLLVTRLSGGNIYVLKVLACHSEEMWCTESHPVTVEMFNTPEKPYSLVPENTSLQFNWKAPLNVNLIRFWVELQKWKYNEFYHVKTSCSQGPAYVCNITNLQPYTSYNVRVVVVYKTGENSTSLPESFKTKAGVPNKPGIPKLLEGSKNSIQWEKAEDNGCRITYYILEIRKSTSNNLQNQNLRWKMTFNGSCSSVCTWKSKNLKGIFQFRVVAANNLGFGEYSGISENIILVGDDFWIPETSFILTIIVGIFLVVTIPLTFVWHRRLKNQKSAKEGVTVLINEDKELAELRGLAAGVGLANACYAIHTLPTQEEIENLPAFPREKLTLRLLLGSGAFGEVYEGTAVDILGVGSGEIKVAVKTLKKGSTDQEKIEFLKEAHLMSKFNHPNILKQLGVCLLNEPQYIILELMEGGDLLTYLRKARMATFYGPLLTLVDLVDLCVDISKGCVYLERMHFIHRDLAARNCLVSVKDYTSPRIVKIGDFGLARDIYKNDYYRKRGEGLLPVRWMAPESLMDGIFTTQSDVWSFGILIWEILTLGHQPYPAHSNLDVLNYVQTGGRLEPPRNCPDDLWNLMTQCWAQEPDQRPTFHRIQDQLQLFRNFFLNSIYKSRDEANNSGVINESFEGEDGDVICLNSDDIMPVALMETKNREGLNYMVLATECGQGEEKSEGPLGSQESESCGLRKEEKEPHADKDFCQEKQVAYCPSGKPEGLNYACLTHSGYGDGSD
T4 sequence (P53779 whole entry): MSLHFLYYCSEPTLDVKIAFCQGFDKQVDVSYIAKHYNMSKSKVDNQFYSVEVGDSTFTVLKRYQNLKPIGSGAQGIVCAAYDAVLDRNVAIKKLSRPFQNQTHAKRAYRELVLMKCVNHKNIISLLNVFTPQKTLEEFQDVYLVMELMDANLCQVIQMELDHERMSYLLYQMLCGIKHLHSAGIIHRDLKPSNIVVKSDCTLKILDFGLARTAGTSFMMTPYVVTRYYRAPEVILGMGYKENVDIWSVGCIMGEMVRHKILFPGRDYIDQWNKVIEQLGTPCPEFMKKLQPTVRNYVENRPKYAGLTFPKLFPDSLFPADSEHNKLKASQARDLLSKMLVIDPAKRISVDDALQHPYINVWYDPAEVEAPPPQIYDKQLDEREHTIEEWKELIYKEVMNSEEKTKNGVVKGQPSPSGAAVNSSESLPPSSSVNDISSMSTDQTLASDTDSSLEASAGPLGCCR
T7 sequence (Q04912 25-304 limits assumed): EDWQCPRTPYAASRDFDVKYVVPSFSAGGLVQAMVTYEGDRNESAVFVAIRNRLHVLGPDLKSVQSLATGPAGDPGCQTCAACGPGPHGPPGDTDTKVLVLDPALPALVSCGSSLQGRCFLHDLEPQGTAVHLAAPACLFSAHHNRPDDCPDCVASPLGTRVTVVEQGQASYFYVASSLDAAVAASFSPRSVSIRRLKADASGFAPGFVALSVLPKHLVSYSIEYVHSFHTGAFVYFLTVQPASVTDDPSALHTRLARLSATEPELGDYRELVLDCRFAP
T7 sequence (Q04912 310-1400 limits assumed): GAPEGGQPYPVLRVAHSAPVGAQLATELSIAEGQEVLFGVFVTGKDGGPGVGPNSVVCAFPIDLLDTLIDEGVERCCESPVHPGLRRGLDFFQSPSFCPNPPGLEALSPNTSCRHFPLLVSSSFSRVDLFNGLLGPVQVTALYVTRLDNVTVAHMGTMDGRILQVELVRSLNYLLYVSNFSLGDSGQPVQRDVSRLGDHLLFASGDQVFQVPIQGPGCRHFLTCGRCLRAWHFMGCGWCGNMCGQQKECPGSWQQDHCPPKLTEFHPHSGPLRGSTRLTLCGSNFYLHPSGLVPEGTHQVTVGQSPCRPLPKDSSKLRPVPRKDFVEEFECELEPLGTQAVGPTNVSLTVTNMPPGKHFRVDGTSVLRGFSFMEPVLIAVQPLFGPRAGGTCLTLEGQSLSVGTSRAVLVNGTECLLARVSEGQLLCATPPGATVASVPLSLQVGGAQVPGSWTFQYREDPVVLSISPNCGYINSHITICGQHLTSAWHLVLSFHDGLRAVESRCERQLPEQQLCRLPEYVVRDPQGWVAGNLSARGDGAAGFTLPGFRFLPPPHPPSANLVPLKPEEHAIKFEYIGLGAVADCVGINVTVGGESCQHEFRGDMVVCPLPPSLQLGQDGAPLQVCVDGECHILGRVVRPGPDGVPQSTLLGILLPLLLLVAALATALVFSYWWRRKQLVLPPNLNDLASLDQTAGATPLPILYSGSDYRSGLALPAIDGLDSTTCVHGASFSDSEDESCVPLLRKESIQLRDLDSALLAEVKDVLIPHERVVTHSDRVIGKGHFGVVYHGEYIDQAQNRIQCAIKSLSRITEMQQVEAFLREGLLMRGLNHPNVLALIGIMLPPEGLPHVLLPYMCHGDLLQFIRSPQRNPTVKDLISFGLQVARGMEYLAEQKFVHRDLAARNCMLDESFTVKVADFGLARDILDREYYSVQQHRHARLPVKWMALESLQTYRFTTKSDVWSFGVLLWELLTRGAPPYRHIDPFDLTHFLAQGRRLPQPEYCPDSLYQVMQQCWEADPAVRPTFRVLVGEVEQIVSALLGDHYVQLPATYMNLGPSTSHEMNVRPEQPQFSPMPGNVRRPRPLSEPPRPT
T1 sequence (P53350 whole entry): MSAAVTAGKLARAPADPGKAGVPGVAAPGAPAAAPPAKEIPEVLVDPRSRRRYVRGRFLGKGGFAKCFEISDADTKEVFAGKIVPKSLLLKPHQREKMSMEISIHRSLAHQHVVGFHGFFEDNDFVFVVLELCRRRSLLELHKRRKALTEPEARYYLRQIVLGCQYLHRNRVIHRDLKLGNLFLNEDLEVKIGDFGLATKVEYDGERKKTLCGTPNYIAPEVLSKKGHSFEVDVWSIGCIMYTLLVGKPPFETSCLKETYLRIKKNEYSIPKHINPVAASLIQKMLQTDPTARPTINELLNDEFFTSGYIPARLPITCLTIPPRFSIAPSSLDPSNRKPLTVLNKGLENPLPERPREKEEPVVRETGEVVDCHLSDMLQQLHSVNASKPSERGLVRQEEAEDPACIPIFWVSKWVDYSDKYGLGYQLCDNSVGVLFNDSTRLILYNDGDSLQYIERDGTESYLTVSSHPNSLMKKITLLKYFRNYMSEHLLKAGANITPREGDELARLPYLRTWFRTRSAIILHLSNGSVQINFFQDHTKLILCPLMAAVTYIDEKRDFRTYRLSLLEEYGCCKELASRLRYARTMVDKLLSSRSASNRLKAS

Q: Which results are given for `COc1ccc(Cn2ncc(NC(=O)c3cc(NC(=O)Nc4ccc(Cl)c(C(F)(F)F)c4)ccc3C)c2N)cc1`?
A: inhibition [1]: 100%; pIC50 [2]: 6.78; pIC50 [3]: 5.80; inhibition [4]: 13%; pIC50 [5]: < 4.70; inhibition [6]: 3.7%; pIC50 [7]: > 9.00; inhibition [8]: 13%; inhibition [9]: 0%; inhibition [10]: 0%; pIC50 [11]: 6.56; inhibition [12]: 97%; pIC50 [13]: 7.67; pIC50 [14]: 4.94; pIC50 [15]: > 9.00; inhibition [16]: 0%; pIC50 [17]: 8.67; pIC50 (Aurora kinase A): > 9.00; inhibition [18]: 0%; inhibition [19]: 0%; inhibition [20]: 0%; pIC50 [21]: > 9.00; pIC50 [22]: > 9.00; pIC50 [23]: 6.71; inhibition [24]: 0%; inhibition [25]: 16%; inhibition [26]: 7.1%; inhibition [27]: 0%; pIC50 [28]: > 9.00; pIC50 [29]: 8.32; inhibition [30]: 1.2%; pIC50 [31]: 8.03; GI50 (HS27): > 30000 nM; inhibition [32]: 0%; inhibition [33]: 0.7%; inhibition [34]: 6.3%; inhibition [35]: 7.7%; pIC50 [36]: 8.56; pIC50 [37]: 8.49; inhibition [38]: 0%; GI50 [39]: 270 nM; inhibition [40]: 0%; inhibition [41]: 1.5%; pIC50 [42]: > 9.00; pIC50 [43]: 7.74; inhibition [44]: 0%; inhibition [45]: 0.1%; inhibition [46]: 6.6%; inhibition [47]: 13%; inhibition [48]: 1.4%
